# What was measured:
# Felis catus [1] = organism: Felis catus; assay: Neuromuscular blocking activity in cat assessed as blockade of tibialis muscle twitches; type: functional
# Outline: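 The reported value is the dose that produced 50% blockade of muscle twitches, given ± standard error together with the number of determinations.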
# Felis catus [2] = organism: Felis catus; assay: Neuromuscular blocking activity in cat assessed as time duration of action of blockade of tibialis muscle twitches at ED50; type: functional
# [3] = Dissociation constant, pKa of the compound in water; type: physicochemical
pKa [3],SMILES,ED50 (Felis catus [1]) [µmol/kg],Time (Felis catus [2]) [min]
–,C[N+](C)(C)c1cccc2c1CC/C2=N\N.[I-],> 10,–
–,C[N+](C)(C)c1cccc2c1CCC/C2=N\N.Cc1ccc(S(=O)(=O)[O-])cc1,> 10,–
–,C[N+](C)(C)c1ccc2c(c1)CC/C2=N\N.[I-],0.44,10
–,C[N+](C)(C)c1ccc2c(c1)/C(=N/N)CCC2.[I-],> 10,–
2.5,C[N+](C)(C)c1ccc2c(c1)CCC/C2=N\N.[I-],0.16,5.2
–,C[N+](C)(C)CCOC(=O)CCC(=O)OCC[N+](C)(C)C.[Cl-].[Cl-] [SUCCINYLCHOLINE CHLORIDE],0.1,4.4
–,CN(C)/N=C1\CCCc2cc([N+](C)(C)C)ccc21.[I-],> 10,–
–,C[N+](C)(C)c1ccc2c(c1)/C(=N/N)CC2.[I-],3.98,17.1

# — ChEMBL document CHEMBL3271940, “Monoquaternary neuromuscular blocking agents based on 1-tetralone and 1-indanone” (J Med Chem, 1976)
